Dynein cargo inh: blocks dynein driven cargo transport along microtubules; 3617.4 mouse cells, GR-EGFP nuclear translocation imaging; test concentration mostly 20 µM; stimulated with dexamethasone, 1 µM; hits give low values; z-score, hits read low; 220,000 compounds, 0.47% hits; AID 1381;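 active means plate z-score of nuclear minus cytoplasmic receptor signal below a set negative limit, without overly bright fluorescence or cell loss, cut at about -3.5 in these data, passing the limit was not always enough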;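 further: z-score of nuclear minus cytoplasmic ring GR-EGFP intensity difference per well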
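Buffer or medium – tet-free medium with charcoal-stripped serum · Signal – automated 10x imaging of fixed Hoechst-stained cells · Also added – dexamethasone agonist, 1.0 µM final, for 30 min · Incubation – induction 48 h, compound 1 h, agonist 30 min · Read-out – GR-EGFP nuclear translocation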
V-ATPase pH: yeast V-ATPase proton transport regulation by pHLuorin; S. cerevisiae, pHLuorin cytosolic pH fluorescence; response, % at 10 µM; 350,000 compounds, 0.37% hits; in the data active means response mostly above about 7.3%, no sharp cut-off; inactive means mostly below about 5.4%; further: actives read high
p-CIP stab down: lowers stability of the mouse p/CIP coactivator protein. F442A p/CIP-EGFP cells, EGFP fluorescence, 16 h. decrease of EGFP signal, % at 10 µM. 290,000 compounds, 0.01% hits;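 active means EGFP signal decrease of at least 30% at 10 µM or well 3 SD below plate mean, unless failing retest; inactive means the rest, including hits failing retest or dose response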
Cl transport mod: KCC2 (human) Cl- transport modulation | KCC2 cells, thallium flux FluoZin-2 fluorescence | 190,000 compounds, 2.2% hits | B-score of Tl+ flux slope (higher = more flux/activation; lower = inhibition) at 10 µM | AID 1456 | Q9H2X9;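 active means thallium flux slope and its plate-corrected score both differing from the plate sample mean at a set confidence after two filtering rounds, in either direction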;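 further: slope of fluorescence scaled to starting intensity during 10 to 20 s after thallium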
ABCB6 inh 2: blocks the human ABCB6 transporter; K562-ABCB6 porphyrin accumulation, flow cytometry, 1 h; hits give low values; fluorescence ratio to DMSO, % at 10 µM; 360,000 compounds, 0.19% hits; AID 602162;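 active means fluorescence ratio to DMSO below 75%, the collection mean minus 3 SD; inconclusive means too few cells collected in the well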;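 further: signal is porphyrin accumulated inside mitochondria; 100% equals median channel fluorescence of DMSO control wells; lower ratio means ABCB6 inhibition with less porphyrin fluorescence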
KCC2 secondary: confirmation of human KCC2 transport modulators | HEK293-KCC2, thallium flux, FluoZin2 fluorescence; hits give high values | 3,700 compounds, 15% hits | shares compounds with Cl transport mod | normalised thallium flux (F/F0 slope) at 10 µM;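 active means thallium flux slope above the same plate's solvent-only control mean plus 3 SD; inconclusive means the two replicate wells disagree; inactive means no significant difference from solvent-only control wells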
KCC2 bumet counter: bumetanide-insensitive thallium flux in KCC2 cells with ouabain, counter-screen | shares compounds with Cl transport mod | HEK293-KCC2 + bumetanide/ouabain, thallium flux FluoZin2; hits give high values | normalized thallium flux at 10 µM | 3,700 compounds, 49% hits | AID 1714;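 active means thallium entry rate above the same plate's blocked-transporter control wells by more than 3 SD; inconclusive means the two repeat wells disagree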;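 further: raw slope of fluorescence over initial fluorescence between 10 and 20 s after thallium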
KCC2 sec2: KCC2 (human) modulation, second secondary assay; HEK293-KCC2, thallium flux FluoZin2 fluorescence; actives lie on both sides; F/F0 rise rate, 10–20 s post-thallium; 3,700 compounds, 23% hits; AID 1715; normalized thallium flux at 10 µM; shares compounds with Cl transport mod;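 active means thallium flux slope more than 3 SD above or below the plate's solvent-only control mean, mostly below; inconclusive means the two repeat wells disagreed; inactive means no significant shift from solvent-only controls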;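 further: raw slope with 0.1% DMSO as baseline and bumetanide as block control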
HEK counter1: counter-screen for KCC2 modulators: effect in parental HEK293 cells. shares compounds with Cl transport mod. thallium flux FluoZin2, ouabain; baseline-ratio fluorescence slope, 10–20 s after thallium. thallium flux rate (normalised fluorescence) at 10 µM. 3,700 compounds, 46% hits. AID 1716;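 active means thallium flux rate significantly above the same plate's solvent-only control wells, beyond their mean plus 3 SD; inconclusive means the two replicate wells gave conflicting results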
KCC2 retest ouab: confirmation of human KCC2 modulators with ouabain | raw Tl+ flux slope (below DMSO = inhibition, above = activation) at 10 µM | HEK293-KCC2, thallium flux FluoZin2 fluorescence; bidirectional: low = inhibitor, high = activator | 3,700 compounds, 48% hits | shares compounds with Cl transport mod;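 active means thallium flux slope beyond 3 SD from same-plate DMSO control mean in most replicates, usually higher, sometimes lower; inconclusive means repeat tests gave conflicting results; inactive means no significant difference from controls in most replicates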;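 further: slope of initial-normalized fluorescence between seconds 10 and 20 after thallium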
HEK293 Tl flux2: acts in parental HEK cells, second KCC2 counter-screen; thallium flux slope at 10 µM; 3,700 compounds, 33% hits; AID 1718; shares compounds with Cl transport mod; HEK293 parental, thallium flux FluoZin-2 fluorescence slope;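 active means thallium flux slope above the same plate's solvent-control mean plus 3 SD in both duplicate wells; inconclusive means duplicate wells that disagreed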;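 further: run without ouabain in cells lacking the KCC2 cotransporter; slope of fluorescence scaled to its starting value between 10 and 20 s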
Numbers without * were called inactive; i = inactive; ? = inconclusive; nt = no result shown. The sample as a whole holds a higher share of hits than the screen did.

SMILES	Dynein cargo inh	V-ATPase pH	p-CIP stab down	Cl transport mod	ABCB6 inh 2	KCC2 secondary	KCC2 bumet counter	KCC2 sec2	HEK counter1	KCC2 retest ouab	HEK293 Tl flux2
Cc1ccc(NC(=O)CCCc2ccccc2)c([N+](=O)[O-])c1	nt	2	4	nt	98	nt	nt	nt	nt	nt	nt
CSc1nc2c(c(=O)[nH]c(=O)n2C)n1C/C=C(\C)Cl	1.8	2	7	0.66	81	nt	nt	nt	nt	nt	nt
COc1ccc(/C=C2/SC(=O)N(CC(=O)Nc3cc(C)on3)C2=O)cc1OC	0.87	-11	-5	-0.033	98	nt	nt	nt	nt	nt	nt
O=C(Nc1nnc(-c2ccc(Cl)cc2)o1)C1CCCCC1	-0.6	0	-4	5.3*	101	0.0055	0.022*	0.035	0.015*	0.029*	0.018*
O=C(c1cc(-c2cccc(Cl)c2)nc2ccccc12)N1CCN(c2ccccn2)CC1	nt	2	8	nt	103	nt	nt	nt	nt	nt	nt
COC(=O)c1sc(NC(=O)c2ccco2)nc1C	-0.41	3	-3	0.59	105	nt	nt	nt	nt	nt	nt
O=C(CN1C(=O)NC2(CCCCCC2)C1=O)c1ccc2c(c1)OCCO2	-0.44	1	-8	nt	94	0.0099	0.014*	0.034	?	0.022	0.011
O=C(CCc1nc2ccccc2s1)N1CCN(S(=O)(=O)c2cccs2)CC1	-0.56	4	0	-4.1*	88	0.007	0.0053	0.038	0.0041	0.018	0.011
O=C(Cc1ccccc1)Nc1ccccc1Sc1ccccc1	0.12	2	-17	-0.61	100	nt	nt	nt	nt	nt	nt
COc1ccc(C(=S)N2CCCC2)cc1Br	nt	-2	5	nt	96	nt	nt	nt	nt	nt	nt
O=C(Nc1nnc(-c2cccnc2)o1)c1cccc(Cl)c1	-0.76	-1	-2	14*	101	?	0.027*	0.034	?	0.034*	0.013
COc1cc2ccccc2cc1C(=O)NC(=S)Nc1cc(C(=O)O)ccc1C	1	2	15	-7*	98	0.008	0.0085*	0.033	0.0064	0.017*	0.01
CCOC(=O)CN(C#N)c1nc(N(C)C)nc(N(C)C)n1	-0.1	-1	6	-0.039	101	nt	nt	nt	nt	nt	nt
O=S(=O)(NCc1csc(-c2ccccc2)n1)c1ccc(Cl)s1	-1	2	-20	-5.7*	92	0.0051	0.014*	0.022*	0.0068	0.016*	?
O=C1CC(N(O)C2CC(=O)N(Cc3ccccc3)C2=O)C(=O)N1Cc1ccccc1 (stereo not drawn)	-1.3	6	7	nt	98	0.0051	0.0049	0.026*	0.0073	?	0.011
C/C(N)=C(/C#N)C(=O)CSc1nnc(SCc2ccc(Cl)cc2)s1	-1.2	12	2	nt	90	0.007	0.0071	0.032	0.0041	?	0.012
CC(=O)c1cccc(NC(=O)C(C)N2CCc3ccccc3C2)c1 (stereo not drawn)	0.8	6	-12	-1.1	103	nt	nt	nt	nt	nt	nt
Cn1c(C(=O)NCCCN2CCN(c3ccccc3F)CC2)cc2c(=O)n(C)c3ccccc3c21	-0.4	-1	-2	-3.1	104	0.0074	0.0046	0.024*	0.0076	?	0.011
O=C(c1ccc(Cl)cc1)c1cnc2ccccn12	0.71	1	-1	-3.4*	142	0.007	0.0046	0.03	0.008	0.018	0.01
O=C(Nc1cccc(O)c1)c1cccc(C(=O)Nc2cccc(O)c2)c1	nt	0	-1	nt	98	nt	nt	nt	nt	nt	nt
Cn1ncc([N+](=O)[O-])c1C(=O)Nc1ccccc1C#N	nt	-3	nt	nt	81	nt	nt	nt	nt	nt	nt
CC(C)(C)c1cc(C(=O)Nc2ccccc2)ccn1	-0.96	-1	-10	2.6	93	nt	nt	nt	nt	nt	nt
O=C(O)c1cc(-c2cccc(Cl)c2)nc2nc(N3CCCCC3)sc12	-0.23	0	-15	-4.2*	101	0.009	0.0058	0.034	0.0075	0.017*	0.01
Cn1nc(C(F)(F)F)c(C(=O)Nc2ccc(F)cc2F)c1Oc1cccc(Cl)c1	0.087	2	-10	0.022	97	nt	nt	nt	nt	nt	nt
CCOC(=O)C1CNc2cc(S(=O)(=O)CC)ccc2O1 (stereo not drawn)	2.4	4	-7	0.91	103	nt	nt	nt	nt	nt	nt
SMILES	Dynein cargo inh	V-ATPase pH	p-CIP stab down	Cl transport mod	ABCB6 inh 2	KCC2 secondary	KCC2 bumet counter	KCC2 sec2	HEK counter1	KCC2 retest ouab	HEK293 Tl flux2
CCNC(=S)N=Nc1c(O)[nH]c2ccc([N+](=O)[O-])cc12	-0.55	-11	-9	5*	82	0.0097	0.022*	0.031	0.013*	0.026	?
CCOP(=O)(c1ccc(N(C)C)cc1)C(O)c1ccc(Cl)cc1 (stereo not drawn)	0.3	-2	-5	-5*	94	0.0081	0.0055	0.035	0.0041	0.02	0.012
Cc1ccc(NC(=S)N/N=C2\CCCCC2C)cc1 (stereo not drawn)	-2.1	2	1	6.9*	544	0.0059	0.032*	0.039*	0.02*	0.033*	0.022*
O=C(/C=N/NC(=O)c1ccccc1Br)c1ccccc1	-0.92	0	2	8*	96	0.0068	0.019*	0.031	0.02*	?	0.018*
COc1ccc(/C=C2\C(=O)NCC(=O)N2Cc2ccccc2)cc1	-0.039	1	8	nt	105	nt	nt	nt	nt	nt	nt
Cc1sc2ncnc(SC(C)C#N)c2c1C (stereo not drawn)	-0.23	5	nt	3.8*	96	?	0.026*	0.029	0.01*	?	?
CC1(C)CC(=O)C/C(=N\NC(=O)Cc2ccccc2)C1	-0.55	-5	-10	-0.71	97	nt	nt	nt	nt	nt	nt
Cc1ccccc1C(=O)N1CCN(c2ccc(NC(=O)Cc3ccccc3)cc2)CC1	nt	0	-14	nt	97	nt	nt	nt	nt	nt	nt
O=S(=O)(NCCc1ccccc1F)c1cccc(S(=O)(=O)N2CCOCC2)c1	-0.27	nt	-6	nt	101	0.0061	0.0054	0.026*	0.0072	?	0.01
Cc1sc2nc(C3CC3)nc(SCC(=O)N3CCCc4ccccc43)c2c1C	-0.11	nt	-2	8.5*	nt	0.011	0.019*	0.032	0.013*	?	0.012*

Assay outcomes (PubChem BioAssay)
